# What was measured:
# Conditions in all cases: stereoisomer not certain
# [1] = target: T1, OR1A2 (Homo sapiens) (UniProt Q9Y585)
# T1 sequence (whole entry): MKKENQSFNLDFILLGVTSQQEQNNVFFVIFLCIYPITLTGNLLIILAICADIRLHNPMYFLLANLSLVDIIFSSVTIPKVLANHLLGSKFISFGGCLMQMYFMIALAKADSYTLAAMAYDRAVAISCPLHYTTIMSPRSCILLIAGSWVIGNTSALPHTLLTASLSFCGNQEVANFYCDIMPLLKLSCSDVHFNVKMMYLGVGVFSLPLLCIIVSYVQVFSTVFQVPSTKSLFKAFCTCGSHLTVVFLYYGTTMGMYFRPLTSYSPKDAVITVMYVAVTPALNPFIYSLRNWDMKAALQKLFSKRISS
# In short: (§1)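 Each entry records the cell line, G-protein, co-transfected protein and tags used. Methods varied with the source, often transient luciferase assays in mammalian cell lines. A receptor–molecule pair is called responsive (active) if the original authors judged its signal statistically different from baseline and non-responsive (inactive) otherwise.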
# [2] = target: T2, OR1D2 (Homo sapiens) (UniProt P34982)
# T2 sequence (whole entry): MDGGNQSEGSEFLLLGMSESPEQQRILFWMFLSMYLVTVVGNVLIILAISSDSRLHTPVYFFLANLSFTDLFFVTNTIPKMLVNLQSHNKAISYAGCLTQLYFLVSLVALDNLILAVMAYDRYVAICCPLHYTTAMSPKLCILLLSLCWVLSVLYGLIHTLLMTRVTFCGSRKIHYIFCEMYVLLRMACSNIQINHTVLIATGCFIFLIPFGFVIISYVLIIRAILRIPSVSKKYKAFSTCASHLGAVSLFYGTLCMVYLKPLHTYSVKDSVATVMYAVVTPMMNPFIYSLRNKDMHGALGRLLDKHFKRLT
# In short: as §1
# [3] = tested on: OR1B1
# Chain of OR1B1 (as listed by the source): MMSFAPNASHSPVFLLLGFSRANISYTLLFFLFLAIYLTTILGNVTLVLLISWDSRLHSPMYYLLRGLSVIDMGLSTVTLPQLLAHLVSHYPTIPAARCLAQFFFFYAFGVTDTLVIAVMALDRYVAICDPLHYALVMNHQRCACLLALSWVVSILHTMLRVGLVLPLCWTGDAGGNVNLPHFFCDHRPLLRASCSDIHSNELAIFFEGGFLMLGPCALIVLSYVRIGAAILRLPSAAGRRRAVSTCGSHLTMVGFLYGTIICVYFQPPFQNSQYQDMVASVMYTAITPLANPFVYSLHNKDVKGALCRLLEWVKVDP
# In short: as §1
# [4] = target: OR1C1 (Homo sapiens) (UniProt Q15619)
# Chain of OR1C1 (Homo sapiens) (Q15619 whole entry): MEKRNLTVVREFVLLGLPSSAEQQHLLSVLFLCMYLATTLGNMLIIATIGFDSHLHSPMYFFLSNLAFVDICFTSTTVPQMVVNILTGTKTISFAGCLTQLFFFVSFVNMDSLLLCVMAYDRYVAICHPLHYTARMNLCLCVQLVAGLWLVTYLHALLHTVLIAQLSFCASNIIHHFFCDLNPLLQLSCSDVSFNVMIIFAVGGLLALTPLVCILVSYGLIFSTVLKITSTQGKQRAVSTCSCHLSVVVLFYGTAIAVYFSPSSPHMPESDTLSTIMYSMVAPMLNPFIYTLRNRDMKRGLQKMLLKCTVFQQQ
# In short: as §1
# [5] = target: OR1D4 (Homo sapiens) (UniProt P47884)
# Chain of OR1D4 (Homo sapiens) (P47884 whole entry): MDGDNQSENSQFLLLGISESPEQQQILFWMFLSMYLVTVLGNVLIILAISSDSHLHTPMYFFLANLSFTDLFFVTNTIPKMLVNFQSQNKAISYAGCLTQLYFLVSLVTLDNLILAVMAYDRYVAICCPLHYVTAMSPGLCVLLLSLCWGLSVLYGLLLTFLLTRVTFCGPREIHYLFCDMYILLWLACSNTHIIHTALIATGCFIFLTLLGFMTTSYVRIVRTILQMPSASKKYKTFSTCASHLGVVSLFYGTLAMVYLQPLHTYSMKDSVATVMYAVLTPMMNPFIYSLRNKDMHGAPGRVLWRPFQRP
# In short: as §1
# [6] = target: OR1D5 (Homo sapiens) (UniProt P58170)
# Chain of OR1D5 (Homo sapiens) (P58170 whole entry): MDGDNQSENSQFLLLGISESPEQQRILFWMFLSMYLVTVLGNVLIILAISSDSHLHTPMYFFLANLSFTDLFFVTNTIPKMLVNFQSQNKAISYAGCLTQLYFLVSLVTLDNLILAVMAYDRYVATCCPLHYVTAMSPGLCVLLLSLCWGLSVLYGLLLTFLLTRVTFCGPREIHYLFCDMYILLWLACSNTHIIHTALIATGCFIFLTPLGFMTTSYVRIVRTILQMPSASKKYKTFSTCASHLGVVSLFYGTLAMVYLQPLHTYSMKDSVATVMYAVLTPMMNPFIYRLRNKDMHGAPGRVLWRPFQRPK
# In short: as §1
# [7] = target: OR1E2 (Homo sapiens) (UniProt P47887)
# Chain of OR1E2 (Homo sapiens) (P47887 whole entry): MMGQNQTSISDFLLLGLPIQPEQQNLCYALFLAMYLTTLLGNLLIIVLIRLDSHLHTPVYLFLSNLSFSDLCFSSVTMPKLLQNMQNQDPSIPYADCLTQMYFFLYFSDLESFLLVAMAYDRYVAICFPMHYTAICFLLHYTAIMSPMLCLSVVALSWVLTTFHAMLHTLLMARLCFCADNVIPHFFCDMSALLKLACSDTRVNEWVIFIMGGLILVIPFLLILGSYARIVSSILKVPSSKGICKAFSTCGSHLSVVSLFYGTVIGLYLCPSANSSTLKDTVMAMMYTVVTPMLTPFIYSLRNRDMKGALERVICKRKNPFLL
# In short: as §1
# [8] = tested on: OR1A2 G256C W293C
# In short: as §1
# [9] = target: OR1E1 (Homo sapiens) (UniProt P30953)
# Chain of OR1E1 (Homo sapiens) (P30953 whole entry): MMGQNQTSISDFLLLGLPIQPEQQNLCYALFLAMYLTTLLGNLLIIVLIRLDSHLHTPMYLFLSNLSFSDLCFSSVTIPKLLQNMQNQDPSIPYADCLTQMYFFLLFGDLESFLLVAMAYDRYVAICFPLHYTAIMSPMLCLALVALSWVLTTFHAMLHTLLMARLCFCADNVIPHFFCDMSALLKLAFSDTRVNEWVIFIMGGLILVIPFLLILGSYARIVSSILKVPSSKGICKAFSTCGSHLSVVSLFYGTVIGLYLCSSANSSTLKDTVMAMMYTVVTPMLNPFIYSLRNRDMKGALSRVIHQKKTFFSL
# In short: as §1
# [10] = tested on: OR1E2
# Chain of OR1E2 (as listed by the source): as the sequence (P47887 whole entry) above, with C27R counted along it
# In short: as §1
smiles,measurement,setting,value
CCC(Br)C(=O)O (stereo not given),odorant receptor agonist call,[1],inactive
ClC=CCl,odorant receptor agonist call,[1],inactive
CC(C=O)Cc1ccc2c(c1)OCO2 (stereo not given),odorant receptor agonist call,[1],active
same,odorant receptor agonist call,[2],inactive
Cc1c([N+](=O)[O-])c(C)c([N+](=O)[O-])c(C(C)(C)C)c1[N+](=O)[O-],odorant receptor agonist call,[1],inactive
same,odorant receptor agonist call,[3],inactive
same,odorant receptor agonist call,[4],inactive
same,odorant receptor agonist call,[5],inactive
same,odorant receptor agonist call,[6],inactive
same,odorant receptor agonist call,[7],inactive
CCCC(Br)C(=O)O (stereo not given),odorant receptor agonist call,[1],inactive
O=Cc1ccccc1,odorant receptor agonist call,[2],inactive
O=C([O-])Cc1ccccc1,odorant receptor agonist call,[1],inactive
C=CCOC(=O)Cc1ccccc1,odorant receptor agonist call,[1],inactive
same,odorant receptor agonist call,[8],inactive
same,odorant receptor agonist call,[3],inactive
same,odorant receptor agonist call,[4],inactive
same,odorant receptor agonist call,[2],inactive
same,odorant receptor agonist call,[6],inactive
same,odorant receptor agonist call,[9],inactive
same,odorant receptor agonist call,[7],inactive
same,odorant receptor agonist call,[10],inactive
O=CC=Cc1ccccc1,odorant receptor agonist call,[2],inactive
CCCCC(Br)C(=O)O (stereo not given),odorant receptor agonist call,[1],inactive
CCCCCCC(Br)C(=O)O (stereo not given),odorant receptor agonist call,[1],inactive
